Measurements from ChEMBL document CHEMBL1255494, “In vivo comparison of the pharmacodynamic targets for echinocandin drugs against Candida species” (Antimicrob Agents Chemother, 2010).
Converted amounts (≈) assume the structure as drawn. *1 amine or outer side, *2 acyl side, *3 side chain or, on linkers, in order; H or OH if unused. Where a SMILES comes first, the peptide text is derived from it. Bridges are numbered along the chain shown (N, C = ends). [ ]: non-standard residue; d: D form. The star is where a group is joined. pTerphenylCO(4''-OnC5H11) = CCCCCOc1ccc(-c2ccc(-c3ccc(C(=O)*)cc3)cc2)cc1; Orn(4R-OH,5R-OH) = O=C([C@H](C[C@@H](O)[C@@H](O)N[*:3])N[*:1])[*:2]; hTyr(3S-OH,4S-OH) = N[C@H](C(=O)O)[C@H](O)[C@@H](O)c1ccc(O)cc1; Pro(3S-OH,4S-Me) = C[C@H]1CN[C@H](C(=O)O)[C@H]1O; Hyp = O=C(O)[C@@H]1C[C@@H](O)CN1

What was measured:
Candida parapsilosis [1] = assay: Antifungal activity against Candida parapsilosis 20553.009 after 24 hrs; format: functional; conditions: Lodderomyces parapsilosis, 20553.009, 24 h
Outline: (§1)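 MICs by CLSI M27-A3 broth dilution in RPMI 1640, inoculum 0.5 × 10³ to 2.5 × 10³ cells/ml, 35°C. Read visually at 24 h as the lowest concentration giving ≥50% growth reduction versus control. Run on three occasions in duplicate and reported as the mean. C. krusei ATCC 6258 and C. parapsilosis ATCC 22019 served as QC strains.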

Candida parapsilosis [2] = assay: Antifungal activity against Candida parapsilosis 20423.072 after 24 hrs; format: functional; conditions: Lodderomyces parapsilosis, 20423.072, 24 h; outline: as §1
[3] = Ratio of fAUC (0 to 24 hrs) in Candida glabrata infected neutropenic ICR Swiss mouse to MIC for Candida glabrata at 1 log kill dose after 24 hrs; format: functional
Candida parapsilosis [4] = assay: Fungistatic activity against Candida parapsilosis infected in neutropenic ICR Swiss mouse after 24 hrs; format: functional
Outline: (§2)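 Female ICR Swiss mice, neutropenic via cyclophosphamide s.c. (150 mg/kg day −4, 100 mg/kg day −1 and day +2), infected by tail-vein injection of clinical isolates 2 h before therapy. Intraperitoneal dosing every 24 h for 4 days, 4–6 dose levels from 0.078 to 160 mg/kg, 3 mice per regimen. Kidney CFU counted at 96 h. Sigmoid dose-effect fit gives static dose and 1 log kill dose relative to burden at start of therapy.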

Candida parapsilosis [5] = assay: Antifungal activity against Candida parapsilosis 20450.096 after 24 hrs; format: functional; conditions: Lodderomyces parapsilosis, 20450.096, 24 h; outline: as §1
Nakaseomyces glabratus [6] = assay: Antifungal activity against Candida glabrata 5376 after 24 hrs; format: functional; conditions: Nakaseomyces glabratus, 5376, 24 h
Outline: (§3)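 Broth microdilution per CLSI M27-A3 in RPMI 1640; inoculum 0.5 × 10³ to 2.5 × 10³ cells/ml, 35°C. […] Three separate occasions in duplicate, mean reported; C. krusei ATCC 6258 and C. parapsilosis ATCC 22019 as daily QC.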

Mus musculus = assay: Protein binding in Candida albicans infected neutropenic ICR Swiss mouse at 80 mg/kg, ip; format: ADME, organism-based; parameters: dose 80 mg/kg, route intraperitoneal; conditions: in vivo
Nakaseomyces glabratus [7] = assay: Antifungal activity against Candida glabrata 5592 after 24 hrs; format: functional; conditions: Nakaseomyces glabratus, 5592, 24 h; outline: as §3
Candida parapsilosis [8] = assay: Antifungal activity against Candida parapsilosis 20435.057 after 24 hrs; format: functional; conditions: Lodderomyces parapsilosis, 20435.057, 24 h; outline: as §1
[9] = AUC (0 to 24 hrs) in Candida albicans infected neutropenic ICR Swiss mouse at 5 mg/kg, ip; format: ADME, organism-based; parameters: time < 24 hr, dose 5 mg/kg, route intraperitoneal; conditions: plasma
Outline: (§4)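 Neutropenic female ICR Swiss mice (cyclophosphamide sc at 150 mg/kg on day −4, 100 mg/kg on day −1 and day +2) infected iv via tail vein with Candida; single ip doses of 5, 20 or 80 mg/kg. Serum drawn from 3 mice per time point at eight time points and assayed by microbiologic assay (C. albicans K1) or […]. Noncompartmental analysis; AUC by trapezoidal rule.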

[10] = Ratio of fAUC (0 to 24 hrs) in Candida albicans infected neutropenic ICR Swiss mouse to MIC for Candida albicans at static dose after 24 hrs; format: functional
[11] = Ratio of AUC (0 to 24 hrs) in Candida parapsilosis infected neutropenic ICR Swiss mouse to MIC for Candida parapsilosis at 1 log kill dose after 24 hrs; format: functional
Outline: (§5)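 Neutropenic mice were infected iv and treated 2 h later. Four to six ip dose levels (0.078–160 mg/kg) were given every 24 h for 4 days, 3 mice per regimen. Kidney CFU were counted at 96 h. A sigmoid dose-effect model gave the static and 1-log-kill doses relative to burden at therapy start.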

Candida albicans [12] = assay: Antifungal activity against Candida albicans 580 after 24 hrs; format: functional; conditions: Candida albicans, 580, 24 h; outline: as §3
Candida parapsilosis [13] = assay: Antifungal activity against Candida parapsilosis 20385.079 after 24 hrs; format: functional; conditions: Lodderomyces parapsilosis, 20385.079, 24 h; outline: as §1
[14] = Ratio of fAUC (0 to 24 hrs) in Candida parapsilosis infected neutropenic ICR Swiss mouse to MIC for Candida parapsilosis at 1 log kill dose after 24 hrs; format: functional
Nakaseomyces glabratus [15] = assay: Antifungal activity against Candida glabrata infected in neutropenic ICR Swiss mouse assessed log reduction in bacterial count […]; format: functional; outline: as §2
[16] = Ratio of AUC (0 to 24 hrs) in Candida glabrata infected neutropenic ICR Swiss mouse to MIC for Candida glabrata at static dose after 24 hrs; format: functional; outline: as §5
Candida albicans [17] = assay: Antifungal activity against Candida albicans 570 after 24 hrs; format: functional; conditions: Candida albicans, 570, 24 h; outline: as §1
Candida parapsilosis [18] = assay: Antifungal activity against Candida parapsilosis 20557.012 after 24 hrs; format: functional; conditions: Lodderomyces parapsilosis, 20557.012, 24 h; outline: as §1
Candida albicans [19] = assay: Antifungal activity against Candida albicans K1 after 24 hrs; format: functional; conditions: K1, 24 h; outline: as §3
[20] = Ratio of fAUC (0 to 24 hrs) in Candida parapsilosis infected neutropenic ICR Swiss mouse to MIC for Candida parapsilosis at static dose after 24 hrs; format: functional
Candida albicans [21] = assay: Antifungal activity against Candida albicans 98-210 after 24 hrs; format: functional; conditions: 98-210, 24 h; outline: as §3
Candida parapsilosis [22] = assay: Antifungal activity against Candida parapsilosis 20423.078 after 24 hrs; format: functional; conditions: Lodderomyces parapsilosis, 20423.078, 24 h; outline: as §1
[23] = Ratio of AUC (0 to 24 hrs) in Candida parapsilosis infected neutropenic ICR Swiss mouse to MIC for Candida parapsilosis at static dose after 24 hrs; format: functional; outline: as §5
[24] = AUC (0 to 24 hrs) in Candida albicans infected neutropenic ICR Swiss mouse at 80 mg/kg, ip; format: ADME, organism-based; parameters: time < 24 hr, dose 80 mg/kg, route intraperitoneal; conditions: plasma; outline: as §4
[25] = Ratio of AUC (0 to 24 hrs) in Candida albicans infected neutropenic ICR Swiss mouse to MIC for Candida albicans at static dose after 24 hrs; format: functional; outline: as §5
[26] = AUC (0 to 24 hrs) in Candida albicans infected neutropenic ICR Swiss mouse at 20 mg/kg, ip; format: ADME, organism-based; parameters: time < 24 hr, dose 20 mg/kg, route intraperitoneal; conditions: plasma; outline: as §4
Candida parapsilosis [27] = assay: Antifungal activity against Candida parapsilosis 20489.085 after 24 hrs; format: functional; conditions: Lodderomyces parapsilosis, 20489.085, 24 h; outline: as §3
Nakaseomyces glabratus [28] = assay: Antifungal activity against Candida glabrata 33609 after 24 hrs; format: functional; conditions: Nakaseomyces glabratus, 33609, 24 h; outline: as §3
Nakaseomyces glabratus [29] = assay: Antifungal activity against Candida glabrata 34341 after 24 hrs; format: functional; conditions: Nakaseomyces glabratus, 34341, 24 h; outline: as §1
Candida parapsilosis [30] = assay: Antifungal activity against Candida parapsilosis 20562.03 after 24 hrs; format: functional; conditions: Lodderomyces parapsilosis, 20562.03, 24 h; outline: as §1
Candida albicans [31] = assay: Antifungal activity against Candida albicans 98-17 after 24 hrs; format: functional; conditions: 98-17, 24 h; outline: as §1
Candida parapsilosis [32] = assay: Antifungal activity against Candida parapsilosis 20477.048 after 24 hrs; format: functional; conditions: Lodderomyces parapsilosis, 20477.048, 24 h; outline: as §1
Candida parapsilosis [33] = assay: Antifungal activity against Candida parapsilosis 20519.069 after 24 hrs; format: functional; conditions: Lodderomyces parapsilosis, 20519.069, 24 h; outline: as §1
[34] = Ratio of AUC (0 to 24 hrs) in Candida glabrata infected neutropenic ICR Swiss mouse to MIC for Candida glabrata at 1 log kill dose after 24 hrs; format: functional; outline: as §5
[35] = Ratio of fAUC (0 to 24 hrs) in Candida albicans infected neutropenic ICR Swiss mouse to MIC for Candida albicans at 1 log kill dose after 24 hrs; format: functional

For `CCCCCOc1ccc(-c2ccc(-c3ccc(C(=O)N[C@H]4C[C@@H](O)[C@@H](O)NC(=O)[C@@H]5[C@@H](O)[C@@H](C)CN5C(=O)[C@H]([C@@H](C)O)NC(=O)[C@H]([C@H](O)[C@@H](O)c5ccc(O)cc5)NC(=O)[C@@H]5C[C@@H](O)CN5C(=O)[C@H]([C@@H](C)O)NC4=O)cc3)cc2)cc1` [ANIDULAFUNGIN] ({pTerphenylCO(4''-OnC5H11)}-[Orn(4R-OH,5R-OH)]T[Hyp][hTyr(3S-OH,4S-OH)]T[Pro(3S-OH,4S-Me)]; lactam 1-C), the MIC (Candida parapsilosis [1]) was 2 µg/mL (≈ 1.75 µM), the MIC (Candida parapsilosis [2]) was 1 µg/mL (≈ 0.877 µM) and the Ratio [3] was 32. It also gave an Activity (Candida parapsilosis [4]) of 51 mg/kg, an MIC (Candida parapsilosis [5]) of 1 µg/mL (≈ 0.877 µM) and an MIC (Nakaseomyces glabratus [6]) of 0.03 µg/mL (≈ 0.0263 µM). The Activity (Mus musculus) was 99%, the MIC (Nakaseomyces glabratus [7]) was 0.06 µg/mL (≈ 0.0526 µM) and the MIC (Candida parapsilosis [8]) was 1 µg/mL (≈ 0.877 µM). The AUC(0-t) at 24 h [9] was 96 µg·h/mL, the Ratio [10] was 27.8 and the Ratio [11] was 2244. For the same molecule, the MIC (Candida albicans [12]) was 0.015 µg/mL (≈ 0.0132 µM), the MIC (Candida parapsilosis [13]) was 1 µg/mL (≈ 0.877 µM) and the Ratio [14] was 22. For the same molecule, the Activity (Nakaseomyces glabratus [15]) was 39 mg/kg, the Ratio [16] was 1366 and the MIC (Candida albicans [17]) was 0.03 µg/mL (≈ 0.0263 µM). It also gave an MIC (Candida parapsilosis [18]) of 0.5 µg/mL (≈ 0.438 µM), an MIC (Candida albicans [19]) of 0.015 µg/mL (≈ 0.0132 µM) and a Ratio [20] of 11.5. The MIC (Candida albicans [21]) was 0.015 µg/mL (≈ 0.0132 µM), the MIC (Candida parapsilosis [22]) was 1 µg/mL (≈ 0.877 µM) and the Ratio [23] was 1154. It also gave an AUC(0-t) at 24 h [24] of 1980 µg·h/mL, a Ratio [25] of 2782 and an AUC(0-t) at 24 h [26] of 382 µg·h/mL. It also gave an MIC (Candida parapsilosis [27]) of 1 µg/mL (≈ 0.877 µM), an MIC (Nakaseomyces glabratus [28]) of 0.03 µg/mL (≈ 0.0263 µM) and an MIC (Nakaseomyces glabratus [29]) of 0.12 µg/mL (≈ 0.105 µM). For the same molecule, the MIC (Candida parapsilosis [30]) was 1 µg/mL (≈ 0.877 µM), the MIC (Candida albicans [31]) was 0.03 µg/mL (≈ 0.0263 µM) and the MIC (Candida parapsilosis [32]) was 2 µg/mL (≈ 1.75 µM). The MIC (Candida parapsilosis [33]) was 4 µg/mL (≈ 3.51 µM), the Ratio [34] was 3188 and the Ratio [35] was 91.
